From ChEMBL document CHEMBL4680124, “2-Styryl-4-aminoquinazoline derivatives as potent DNA-cleavage, p53-activation and in vivo effective anticancer agents” (Eur J Med Chem, 2020) come the findings set out here.

The subject of one assay is T-24. The experiment in a line: Cytotoxicity against human T-24 cells […] assessed as reduction in cell viability preincubated for 48 hrs and measured after 4 hrs by MTT assay. The class given is functional, cell-based.
Assay [1] concerns MGC-803. Description: Cytotoxicity against human MGC-803 cells expressing mutant type p53 assessed as reduction in cell viability preincubated for 48 hrs and measured after 4 hrs by MTT assay. The class given is functional, cell-based.
The next assay relates to A549. Description: Cytotoxicity against human A549 cells expressing wild type p53 assessed as reduction in cell viability preincubated for 48 hrs and measured after 4 hrs by MTT assay. The class given is functional, cell-based. (In general: Tetrazolium dyes change colour on reduction, which living cells bring about.)
A further assay deals with L02. Description: Cytotoxicity against human HL-7702 cells expressing wild type p53 assessed as reduction in cell viability preincubated for 48 hrs and measured after 4 hrs by MTT assay. The class given is functional, cell-based.
Assay [2] relates to MGC-803. Description: Induction of apoptosis in human MGC-803 cells assessed as increase in p21 protein expression upto 2.5 uM incubated for 24 hrs by Western blot analysis. The class given is functional, cell-based. The note with it: dose microM <=2.5, time 24.0 hrs. The gist of the method:
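MGC-803 cells (2×10^6) cultured overnight, then exposed 24 h to 0.5, 1.0 or 2.5 μM, or 5.0 μM for the reference agent. Lysates were resolved by SDS-PAGE, transferred to PVDF and probed with primary antibodies. Detection used AP-linked anti-rabbit IgG and ECL. β-actin served as loading control.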

Assay [3] relates to MGC-803. Description: Cell cycle arrest in human MGC-803 cells assessed as accumulation at G2/M phase at 0.5 uM after 48 hrs by propidium iodide staining-based flow cytometric analysis (reference value: 7.94%). The class given is functional. A general note: A flow cytometer gives signals particle by particle.
The test system of assay [4] is MGC-803. Description: Induction of ROS generation in human MGC-803 cells assessed as intracellular ROS level at 0 to 2.5 uM after 24 hrs by DCFH-DA staining-based flow cytometric analysis. The class given is functional, cell-based. The note with it: dose 0-2.5 µM. The method, boiled down:
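MGC-803 cells treated at 0.5, 1.0 or 2.5 µM for 24 h, harvested, washed in cold PBS and loaded with DCFH-DA at 37 °C for 30 min in the dark. Washed three times in PBS; fluorescence read by flow cytometry. Representative of three experiments.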

Assay [5] has as its system MGC-803. The experiment in a line: Induction of intracellular Ca+ level in human MGC-803 cells at 0 to 2.5 uM after 24 hrs by fluo-3 AM dye based flow cytometric analysis. The format is functional, cell-based. The note with it: dose 0-2.5 µM. The method, boiled down: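 MGC-803 cells in six-well plates exposed 24 h to 0.5, 1.0 or 2.5 μM. Cells were harvested, washed in cold PBS and loaded with Fluo-3 AM for 30 min at 37 in the dark. After three PBS washes, intracellular Ca2+ fluorescence was read by flow cytometry. Three independent experiments.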

Assay [6] deals with MGC-803. The experiment in a line: Induction of apoptosis in human MGC-803 cells assessed as activation of caspase 9 at 2.5 uM incubated for 24 hrs by flow cytometric analysis (reference value: 2.82%). The format is functional.
The test system of assay [7] is MGC-803. The experiment in a line: Antitumor activity against human MGC-803 cells xenografted in BALB/C nude mouse assessed as tumor growth inhibition at 10 mg/kg, ip administered every 2 days and measured 3 times per week. The note with it: time 2.0 day. The format is functional, organism-based. The method, boiled down: (§1)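 Male BALB/c nude mice, 6 weeks old, given 5×10^6 MGC-803 cells s.c. in the flank. When tumors reached about 80 mm3, mice were randomized (n = 6/group) and dosed i.p. every 2 days. Vehicle was 5% DMSO in saline. Drug solutions were 1.0 or 2.0 mg/mL (DMSO/saline). Tumor length and width plus body weight were measured three times weekly; volume = lw²/2. Mean ± SD.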
In general terms: In xenograft studies the graft and the host belong to different species.

In assay [8] the test system is MGC-803. The experiment in a line: Antitumor activity against human MGC-803 cells xenografted in BALB/C nude mouse assessed as tumor growth inhibition at 10 mg/kg, ip administered every 2 days and measured 3 times per week for 16 days. The note with it: time 16 day. The format is functional. Further details: scale not given: the % may be the effect or the level left. The gist of the method: as §1

The subject of assay [9] is MGC-803. Description: Induction of apoptosis in human MGC-803 cells assessed as early apoptotic cells at 0.5 uM measured after 24 hrs by Annexin-V/propidium iodide staining-based flow cytometric analysis (Rvb =0.84%).

Active and inactive are the calls of the source. The calls are words filed in the database; no cut-off is given here.

In the case of `NCCCCNc1nc(/C=C/c2ccc([N+](=O)[O-])cc2)nc2ccccc12`, the IC50 (as a rule, the concentration that gives 50% inhibition) with T-24 amounted to 1.79 µM; in the assay on MGC-803 [1] it was 1.73 µM; with A549 it was 5.48 µM; in the assay on L02, 7.46 µM. Besides, the outcome in the assay with MGC-803 [2], in the assay with MGC-803 [4], in the assay with MGC-803 [5] and in the assay with MGC-803 [7] was Active. Besides, the Activity was 72.67% in the assay with MGC-803 [3], 57.35% in the assay with MGC-803 [6], 35.9% in the assay with MGC-803 [8] and 14% in the assay on MGC-803 [9].
